# Where two headings read alike, the source gives them in different places.
# B1: SerpinB1: endogenous protease (elastase) inhibitor derived from the liver that promotes human β-cell proliferation (protein, UniProt P30740 1-379, looked up)
# Leukocyte elastase inhibitor: MEQLSSANTRFALDLFLALSENNPAGNIFISPFSISSAMAMVFLGTRGNTAAQLSKTFHFNTVEEVHSRFQSLNADINKRGASYILKLANRLYGEKTYNFLPEFLVSTQKTYGADLASVDFQHASEDARKTINQWVKGQTEGKIPELLASGMVDNMTKLVLVNAIYFKGNWKDKFMKEATTNAPFRLNKKDRKTVKMMYQKKKFAYGYIEDLKCRVLELPYQGEELSMVILLPDDIEDESTGLKKIEEQLTLEKLHEWTKPENLDFIEVNVSLPRFKLEESYTLNSDLARLGVQDLFNSSKADLSGMSGARDIFISKIVHKSFVEVNEEGTEAAAATAGIATFCMLMPEENFTADHPFLFFIRHNSSGSILFLGRFSSP
# Tests used:
# human β-cell = settings: ref El Ouaamari et al., 2016; cited from earlier work
# [1] = molecular target: porcine pancreatic elastase (pPE) (Sus scrofa, UniProt P00772); experiment: Absorbance-based protease activity assay, pPE; assay type: biochemical
# In short: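 Porcine pancreatic elastase (500 ng) was combined with 15 two-fold dilutions of test compound, starting at 20 μM. Controls were enzyme-free blank wells and enzyme-plus-DMSO wells. After 3 min at 37°C, N-methoxysuccinyl-Ala-Ala-Pro-Val-p-nitroanilide substrate was added. After 2 h at 37°C, absorbance at 405 was read every 15 s for 21 reads (5 min).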
# [2] = molecular target: human pancreatic elastase (PE); experiment: Absorbance-based protease activity assay, human PE; assay type: biochemical; settings: read-out: IC50 PE
# In short: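 Human pancreatic elastase (500 ng) mixed with 15 two-fold dilutions of test compound starting at 20 μM. Blank (no-enzyme) and DMSO wells serve as controls. Preincubated 3 min at 37°C, then N-methoxysuccinyl-Ala-Ala-Pro-Val-p-nitroanilide added. After 2 h at 37°C, absorbance read at 405 nm, 21 reads over 5 min. IC50 derived from the dilution series.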
# Ins+ cells = experiment: β-cell regeneration after metronidazole ablation in Tg; assay type: in vivo, zebrafish (Danio rerio); settings: added to growth medium 4–6 dpf, vs DMSO
# In short: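 Tg(ins:flag-NTR);Tg(tp1:H2BmCherry) zebrafish larvae had β-cells ablated in E3 medium with 10 mM metronidazole, 1% DMSO and 0.2 mM 1-phenyl-2-thiourea from 3 to 4 dpf. From 4 to 6 dpf, larvae were exposed to DMSO or test compound in the medium. Larvae then euthanized, fixed, immunostained with anti-insulin (1:100), imaged and Ins+ cells counted.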
# [3] = molecular target: T1, human neutrophil elastase (NE) (Homo sapiens, UniProt P08246); experiment: Absorbance-based protease activity assay, human NE; assay type: biochemical
# T1 sequence (P08246 30-267): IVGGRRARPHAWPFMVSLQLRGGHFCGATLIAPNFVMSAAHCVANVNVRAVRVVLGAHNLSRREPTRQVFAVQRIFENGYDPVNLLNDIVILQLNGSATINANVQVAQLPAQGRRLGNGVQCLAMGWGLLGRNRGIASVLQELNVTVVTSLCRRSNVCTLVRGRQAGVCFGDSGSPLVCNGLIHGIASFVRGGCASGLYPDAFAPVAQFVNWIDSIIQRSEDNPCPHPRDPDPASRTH
# human cathepsin G = molecular target: T2, human cathepsin G (Homo sapiens, UniProt P08311); experiment: Absorbance-based protease activity assay, human cathepsin G; assay type: biochemical
# T2 sequence (P08311 21-255): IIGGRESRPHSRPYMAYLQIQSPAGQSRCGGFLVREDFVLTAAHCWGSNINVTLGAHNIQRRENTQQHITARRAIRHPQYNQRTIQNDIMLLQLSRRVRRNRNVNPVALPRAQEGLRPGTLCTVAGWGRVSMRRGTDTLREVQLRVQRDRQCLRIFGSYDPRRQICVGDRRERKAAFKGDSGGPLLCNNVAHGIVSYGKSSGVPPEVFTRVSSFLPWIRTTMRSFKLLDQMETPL
# In short: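 Human cathepsin G (500 ng) combined with 15 two-fold dilutions of test compound from 20 μM; blank and DMSO wells included. After 3 min at 37°C, succinyl-Ala-Ala-Pro-Phe-p-nitroanilide substrate added and absorbance at 405 nm read immediately, 21 reads over 5 min.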
# human β-cells = experiment: Proliferation; assay type: cell-based; settings: 24 h, non-diabetic human islets
# EndoC-βH1 cells [4] = experiment: Static glucose-stimulated insulin secretion assay; assay type: cell-based, human
# In short: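 EndoC-βH1 cells kept overnight in 2.8 mM glucose DMEM growth medium with vehicles (PBS, DMSO), PE 500 ng/ml and/or test compound 1.5 μM. Preincubated 1 hr in KRB (NaCl 115, NaHCO3 24, KCl 5, MgCl2 1, CaCl2 1, HEPES 10 mM; 0.2% BSA) at 2.8 mM glucose. Then 1 hr in KRB at 2.8 or 11.1 mM glucose with PE ± test compound. DNA content measured.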
# [5] = tested on: transplanted human islets; assay type: in vivo, NSG mice; settings: 4 weeks
# In short: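 Male 8–10-week NSG mice received 1000 hand-picked human islet equivalents under the kidney capsule. After engraftment, vehicle (DMSO) or test compound was given by osmotic pump for 28 days. Grafts fixed overnight at 4°C in zinc formalin and cut as 5-μm paraffin serial sections. Sections co-stained for Ki67 or pHH3 with insulin and DAPI; cell death by TUNEL.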
# HFD mice = experiment: High-fat diet insulin-resistant mice, osmotic pump treatment; assay type: in vivo, C57BL6/J mice
# In short: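 Male C57BL6/J mice, obtained at 4 weeks old, kept on low-fat or high-fat diet for 24 weeks. From week 20, weight-matched animals received vehicle (DMSO) or test compound at 30 or 300 μg/kg/day for 28 days by subcutaneous osmotic pump; low-fat mice got vehicle. GTT, ITT and in vivo GSIS at weeks 0 and 4; insulin by ELISA. Pancreas sections used for immunofluorescent β-cell proliferation and mass.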
# human islets [6] = experiment: Phospho-antibody microarray; assay type: cell-based; settings: 30 min
# In short: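 Human islets cultured overnight in Miami Media #1A at 37°C, 5% CO2. 200 hand-picked islet equivalents collected after 10- or 30-min stimulation and processed for the phospho-antibody array.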
# human islets [7] = experiment: Western Blotting of phosphoproteins in human islets; assay type: cell-based; settings: telaprevir 1.5 or 150 μM for 30 min
# In short: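 Human islets cultured overnight in Miami Media #1A at 37°C, 5% CO2, then exposed to test compound for 30 min. RIPA lysates with protease and phosphatase inhibitors, protein by BCA, immunoblotted with phospho-specific and total antibodies.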
# EndoC-βH1 cells [8] = experiment: Phospho-ERK1/2 Western Blotting; assay type: cell-based, human; settings: PE +/− telaprevir for 30 min
# [9] = tested on: primary human β-cell cultures; experiment: Viability assay in dispersed human islet cells; assay type: cell-based
# In short: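 Human islets dispersed with TrypLE for 30 min at 37°C, neutralized with FBS, seeded on ECM/fibronectin and left overnight. Pretreated 24 h with water or FSLLRY-NH2 plus EdU 10 μM, then 24 h with vehicles or compounds plus EdU 10 μM. β-cells labelled with DA-ZP1; EdU Click-iT Alexa 647 and APC Annexin V. ≥4000 live (Zombie NIR-negative) cells counted by flow cytometry.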
# EndoC-βH1 cells [10] = experiment: Phospho-PAK1 Western Blotting; assay type: cell-based, human
# In short: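 EndoC-βH1 cells transfected with scramble oligo or siFAK, or with empty vector or C-terminal 3X FLAG-tagged PTK2 cDNA (lipofectamine). Cells starved overnight in growth medium with 2.8 mM glucose, then stimulated in 2.8 mM glucose plus 0.1% BSA with PBS or PE ± test compound. siFAK cells treated 30 min. RIPA lysates with protease/phosphatase inhibitors, BCA assay, immunoblot for PAK1 S144 and total PAK1.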
# EndoC-βH1 cells [11] = experiment: Brillouin microscopy of cell stiffness; assay type: cell-based, human; settings: PE 250 ng/ml, or PE + telaprevir (750 nm), 24 hr
# In short: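 After 24 hr incubation, stiffness of 12 cells per condition mapped by confocal Brillouin microscopy: 780 nm single-frequency laser, virtually imaged phase array spectrometer, non-contact longitudinal mechanical read-out.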
# EndoC-βH3 cells = experiment: Viability assays; assay type: cell-based, human
# In short: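 EndoC-βH3 cells exposed to 1 μM tamoxifen for 21 days, then 14 days wash-out. Starved overnight in 2.8 mM glucose medium and stimulated in 2.8 mM glucose with 0.1% BSA. Cells then trypsinized and labelled with EdU 5 μM for 3 h at 37°C, plus Annexin V. Up to 10,000 cells counted by flow cytometry. Caspase-3 activity measured colorimetrically at 405 nm.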
# [12] = tested on: HCV-infected individuals with diabetes; settings: ref Davis et al., 2017; Tallón de Lara et al., 2014; cited from earlier work
# [13] = telaprevir HD 300 μg/kg/day, osmotic pumps
# porcine pancreatic elastase (pPE), sequence (P00772 27-266): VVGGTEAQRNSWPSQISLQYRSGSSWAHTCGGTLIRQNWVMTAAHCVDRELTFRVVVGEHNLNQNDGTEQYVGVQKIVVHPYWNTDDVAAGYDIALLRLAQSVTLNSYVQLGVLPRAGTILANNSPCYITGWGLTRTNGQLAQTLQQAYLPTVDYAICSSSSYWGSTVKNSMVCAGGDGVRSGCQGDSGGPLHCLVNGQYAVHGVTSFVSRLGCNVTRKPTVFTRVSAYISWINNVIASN
molecule,measurement,setting,value
CC(C)[C@@H]1C(=O)N(S(C)(=O)=O)[C@@H]2CCN(C(=O)/C=C/CN3CCCCC3)[C@H]21.Cl [GW311616A],human β-cell proliferation,human β-cell,enhance human β-cell proliferation
CC(C)(C)C(=O)Oc1ccc(S(=O)(=O)Nc2ccccc2C(=O)NCC(=O)O)cc1 [sivelestat],IC50,[1],2000 nM
same,IC50,[2],2300 nM
same,Ins+ cells after β-cell ablation,Ins+ cells,trend towards an increase
same,human β-cell proliferation,human β-cell,enhance human β-cell proliferation
C[C@@H](O)[C@H]1C(=O)N2C(C(=O)O)=C(SC3CN(C4=NCCS4)C3)[C@H](C)[C@H]12 [tebipenem],IC50,[1],107000 nM
same,IC50,[2],3600 nM
same,IC50,[3],33600 nM
CCC[C@H](NC(=O)[C@@H]1[C@H]2CCC[C@H]2CN1C(=O)[C@@H](NC(=O)[C@@H](NC(=O)c1cnccn1)C1CCCCC1)C(C)(C)C)C(=O)C(=O)NC1CC1 [telaprevir],IC50,[1]; read-out: IC50 pPE,40.2 nM
same,IC50,[2],15.8 nM
same,IC50,[3],3600 nM
same,concentrations that partially inhibit human NE activity,[3],> 10 µM
same,inhibition of human cathepsin G,human cathepsin G,virtually no effect
same,"proliferation of other islet cell types, including α-cells and δ-cells",human β-cells,did not significantly stimulate proliferation
same,β-cell apoptosis (TUNEL),human β-cells; telaprevir at 100 μg/ml,significantly reducing apoptosis
same,"β-cell proliferation (Ki67 or pHH3), increase compared to control",human β-cells; telaprevir at 100 μg/ml,~ 3 fold
same,glucose responsiveness (GSIS) in cells treated with PE,EndoC-βH1 cells [4]; PE 500 ng/ml + telaprevir 1.5 μM,restore glucose responsiveness
same,β-cell function (GSIS) in the absence of PE,EndoC-βH1 cells [4]; telaprevir 1.5 μM alone,maintained normal function
same,"blood glucose (random-fed or fasting) levels, body weight, glucose sensitivity or human C-peptide levels","[5]; 30 or 300 μg/kg/day, vs vehicle",did not observe differences between groups
same,Ki67+ β-cells in human grafts,[5]; [13],increase
same,TUNEL+ β-cells in human grafts,[5]; [13],decrease
same,Ins+ cells after β-cell ablation,Ins+ cells,significant increase
same,insulin sensitivity or GSIS,"HFD mice; 4-week time point, vs HFD vehicle",did not affect
same,glucose tolerance,"HFD mice; high dose 300 μg/kg/day, week 4, vs HFD vehicle",improvement in glucose tolerance
same,random-fed blood glucose levels or body weights,HFD mice; telaprevir 30 or 300 μg/kg/day vs HFD vehicle,did not exhibit differences
same,area under the curve during GTT,HFD mice; telaprevir HD 300 μg/kg/day,"statistically similar to the LFD vehicle group, although not significantly different from vehicle-HFD mice"
same,β-cell mass,HFD mice; telaprevir HD 300 μg/kg/day vs HFD vehicle,significantly higher β-cell mass
same,4 h fasting C-peptide and fasting blood glucose,"HFD mice; telaprevir HD, after 4-week treatment compared to week 0",lowered
same,β-cell mass,HFD mice; telaprevir LD 30 μg/kg/day vs HFD vehicle,comparable
same,β-cell size,HFD mice; telaprevir LD and HD vs HFD vehicle,slightly lower β-cell size
same,protease-activated receptor (PARs) signaling cascade,human islets [6],significantly modulated
same,"phosphorylation levels of PAK1, PTK2B and ERK1/2",human islets [7],up-regulated
same,phospho-ERK1/2 levels,EndoC-βH1 cells [8],significantly increased phospho-ERK1/2 levels
same,β-cell viability (EdU+/Annexin V+ in DA-ZP1+ cells),[9]; PE +/− telaprevir for 24 h,significantly improved β-cell survival
same,phospho-PAK1 levels in scramble cells,"EndoC-βH1 cells [10]; 30 min, PE vs PBS, or PE + telaprevir at high dose vs PE alone",significantly increasing phosphorylation of PAK1
same,phosphorylated PAK1 in siFAK cells,"EndoC-βH1 cells [10]; PE + telaprevir vs PE-treated siFAK samples, 30 min",significantly decreased
same,phospho-PAK1 levels in EV (empty vector) cells,"EndoC-βH1 cells [10]; PE, or PE + telaprevir",restored
same,Brillouin frequency shift (stiffness),EndoC-βH1 cells [11],completely reverse these effects
same,regeneration levels and survival of siFAK FSLLRY-treated cells,EndoC-βH3 cells; PE + telaprevir,restored
same,proliferation/apoptosis ratio (β-cell viability) in scramble cells,"EndoC-βH3 cells; tamoxifen-treated EndoC-βH3, PE, or PE + telaprevir",boosted β-cell viability levels even higher than control cells
same,HbA1C levels,[12],reduce
same,circulating C-peptide,[12],increase
FSLLRY-NH2,capacity of telaprevir to counteract the detrimental effects of PE in FSLLRY-NH2 treated cells,"[9]; FSLLRY-NH2 pre-incubation, PE + telaprevir 24 h",impaired
B1,human β-cell proliferation,human β-cell,promotes human β-cell proliferation

# Reference: PMC10834355 (Cell metabolism, 2023)
